Test results reported in ChEMBL document CHEMBL1137555, “Aminocyclohexylsulfonamides: discovery of metabolically stable alpha(1a/1d)-selective adrenergic receptor antagonists for the treatment of benign prostatic hyperplasia/lower urinary tract symptoms (BPH/LUTS)” (Bioorg Med Chem Lett, 2007).

How the values were obtained:
[1] = target: T1, Alpha-1B adrenergic receptor (Homo sapiens, UniProt P35368); assay: Binding affinity to human cloned adrenergic alpha-1b receptor
T1 sequence (P35368 whole entry): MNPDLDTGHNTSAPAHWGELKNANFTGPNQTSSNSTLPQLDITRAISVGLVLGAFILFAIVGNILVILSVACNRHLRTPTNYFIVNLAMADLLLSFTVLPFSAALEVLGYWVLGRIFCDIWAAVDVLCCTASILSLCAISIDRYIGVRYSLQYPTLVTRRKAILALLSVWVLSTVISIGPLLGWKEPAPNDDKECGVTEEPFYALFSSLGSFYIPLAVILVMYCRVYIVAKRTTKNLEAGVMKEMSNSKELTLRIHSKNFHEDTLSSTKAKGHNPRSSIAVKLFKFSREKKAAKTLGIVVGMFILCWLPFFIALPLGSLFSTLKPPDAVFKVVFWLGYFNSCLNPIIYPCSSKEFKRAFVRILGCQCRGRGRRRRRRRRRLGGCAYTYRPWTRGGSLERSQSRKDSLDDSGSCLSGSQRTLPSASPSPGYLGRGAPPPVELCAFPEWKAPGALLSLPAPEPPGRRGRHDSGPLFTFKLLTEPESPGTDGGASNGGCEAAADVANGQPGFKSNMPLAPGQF

D(2) dopamine receptor = D(2) dopamine receptor (Homo sapiens, UniProt P14416); assay: Binding affinity to human cloned dopamine D2 receptor
[2] = Metabolic stability in human liver microsomes; format: ADME, Microsome
Method in brief: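 Human liver microsomal metabolism assay; read-out was half-life (T1/2, min).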

[3] = target: T2, Alpha-1D adrenergic receptor (Homo sapiens, UniProt P25100); assay: Binding affinity to human cloned adrenergic alpha-1d receptor
T2 sequence (P25100 whole entry): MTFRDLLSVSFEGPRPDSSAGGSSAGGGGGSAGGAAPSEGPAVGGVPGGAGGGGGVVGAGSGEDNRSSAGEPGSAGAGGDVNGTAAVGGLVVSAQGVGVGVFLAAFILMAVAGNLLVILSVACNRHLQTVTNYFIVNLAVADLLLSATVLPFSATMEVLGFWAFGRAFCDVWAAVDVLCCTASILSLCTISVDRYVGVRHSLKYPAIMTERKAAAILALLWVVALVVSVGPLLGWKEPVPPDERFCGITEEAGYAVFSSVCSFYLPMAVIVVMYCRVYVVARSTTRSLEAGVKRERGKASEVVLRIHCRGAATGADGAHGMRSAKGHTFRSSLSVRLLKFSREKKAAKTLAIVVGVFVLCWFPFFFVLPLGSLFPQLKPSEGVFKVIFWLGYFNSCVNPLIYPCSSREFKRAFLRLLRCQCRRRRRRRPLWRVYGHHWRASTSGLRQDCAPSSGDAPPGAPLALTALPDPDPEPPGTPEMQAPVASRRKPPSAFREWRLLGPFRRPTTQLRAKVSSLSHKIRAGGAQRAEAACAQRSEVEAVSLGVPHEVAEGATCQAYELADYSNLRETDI

[4] = target: T3, Alpha-1A adrenergic receptor (Homo sapiens, UniProt P35348); assay: Binding affinity to human cloned adrenergic Alpha-1A receptor
T3 sequence (P35348 whole entry): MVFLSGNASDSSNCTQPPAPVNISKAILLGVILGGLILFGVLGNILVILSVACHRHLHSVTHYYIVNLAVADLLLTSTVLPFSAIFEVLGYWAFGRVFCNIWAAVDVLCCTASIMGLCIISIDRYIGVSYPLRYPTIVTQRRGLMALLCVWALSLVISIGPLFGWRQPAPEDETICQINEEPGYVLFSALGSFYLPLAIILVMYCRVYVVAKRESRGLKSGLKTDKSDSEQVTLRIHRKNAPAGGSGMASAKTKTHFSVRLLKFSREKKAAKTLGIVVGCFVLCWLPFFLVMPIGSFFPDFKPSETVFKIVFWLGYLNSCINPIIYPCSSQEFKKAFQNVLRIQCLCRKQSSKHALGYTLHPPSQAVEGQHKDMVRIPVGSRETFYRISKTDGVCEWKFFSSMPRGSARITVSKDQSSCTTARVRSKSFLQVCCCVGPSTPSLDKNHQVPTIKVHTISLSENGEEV

Sequence of D(2) dopamine receptor (P14416 whole entry): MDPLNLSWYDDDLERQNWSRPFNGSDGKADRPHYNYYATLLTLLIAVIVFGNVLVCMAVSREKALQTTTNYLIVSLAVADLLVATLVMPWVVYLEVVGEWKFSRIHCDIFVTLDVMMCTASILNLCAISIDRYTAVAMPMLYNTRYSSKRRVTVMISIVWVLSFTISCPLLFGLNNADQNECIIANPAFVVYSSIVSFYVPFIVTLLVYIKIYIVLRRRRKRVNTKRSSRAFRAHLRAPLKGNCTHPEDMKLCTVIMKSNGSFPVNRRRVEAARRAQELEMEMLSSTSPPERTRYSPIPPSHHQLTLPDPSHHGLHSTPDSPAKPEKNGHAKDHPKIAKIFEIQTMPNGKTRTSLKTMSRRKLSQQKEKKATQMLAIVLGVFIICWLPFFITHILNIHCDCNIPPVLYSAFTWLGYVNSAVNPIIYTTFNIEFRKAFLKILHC

| Ki (D(2) dopamine receptor) [nM] | half-life [2] [min] | Compound | Ki [1] [nM] | Ki [3] [nM] | Ki [4] [nM] |
| --- | --- | --- | --- | --- | --- |
| 114 |  | COc1ccc(S(=O)(=O)N[C@H]2CC[C@H](N3CCN(c4ccccc4OCC(F)(F)F)CC3)CC2)cc1OC | 39 |  |  |
|  | 18 | COc1ccc(S(=O)(=O)N[C@H]2CC[C@@H](N3CCC(c4ccccc4OC4CC4)CC3)CC2)cc1OC |  |  |  |
| 113 |  | CCN([C@H]1CC[C@@H](N2CCN(c3ccccc3OC(C)C)CC2)CC1)S(=O)(=O)c1ccc(OC)c(OC)c1 |  |  |  |
|  | 3.5 | CC(C)Oc1ccccc1N1CCN([C@H]2CC[C@@H](NS(=O)(=O)c3ccc(Cl)cc3Cl)CC2)CC1 |  |  |  |
|  | < 2 | COc1ccc(Cl)cc1S(=O)(=O)N[C@H]1CC[C@@H](N2CCN(c3ccccc3OC(C)C)CC2)CC1 |  |  |  |
| 192 | 35 | COc1ccc(S(=O)(=O)N[C@H]2CC[C@@H](N3CCN(c4ccccc4OCC(F)(F)F)CC3)CC2)cc1OC | 86 | 0.35 |  |
|  | 2.5 | CC(C)Oc1ccccc1N1CCN([C@H]2CC[C@@H](NS(=O)(=O)c3ccc(S(C)(=O)=O)cc3)CC2)CC1 |  |  |  |
| 2.7 |  | CCN([C@H]1CC[C@H](N2CCN(c3ccccc3OC(C)C)CC2)CC1)S(=O)(=O)c1ccc(OC)c(OC)c1 |  |  |  |
|  | < 2 | COc1ccc(F)cc1S(=O)(=O)N[C@H]1CC[C@@H](N2CCN(c3ccccc3OC(C)C)CC2)CC1 |  |  |  |
|  | 56 | COc1ccc(S(=O)(=O)N[C@H]2CC[C@@H](N3CCC(c4ccccc4OCC(F)(F)F)CC3)CC2)cc1OC |  |  |  |
|  | < 2 | COc1ccc(C)cc1S(=O)(=O)N[C@H]1CC[C@@H](N2CCN(c3ccccc3OC(C)C)CC2)CC1 |  |  |  |
| 330 | 20 | COc1ccc(S(=O)(=O)N[C@H]2CC[C@@H](N3CCC(c4ccccc4OCCF)CC3)CC2)cc1OC |  |  |  |

| Compound | Ki (D(2) dopamine receptor) [nM] | half-life [2] [min] | Ki [1] [nM] | Ki [3] [nM] | Ki [4] [nM] |
| --- | --- | --- | --- | --- | --- |
| COc1ccc(S(=O)(=O)N[C@H]2CC[C@@H](N3CCN(c4ccccc4OC(C)C)CC3)CC2)cc1OC | 136 | 4.9 | 106 | 0.68 |  |
| COc1ccc(S(=O)(=O)N[C@H]2CC[C@@H](N3CCC(c4ccccc4OCC(F)F)CC3)CC2)cc1OC | 228 | 21 | 278 | 8.6 |  |
| COc1ccc(S(=O)(=O)N[C@H]2CC[C@@H](N3CCC(c4ccccc4OC(C)C)CC3)CC2)cc1OC | 165 | 12 | 151 | 1.7 | 1.8 |
